This note sets out measurements from paper PMC4128789 (Drug Design, Development and Therapy, 2014).

Common to all, as to type: cell-based
In assay [1] the test system is SMMC-7721 (human liver carcinoma) cells. Nature of the assay: MTT in vitro cytotoxicity assay, SMMC-7721. Particulars: read-out: IC50 (μM) SMMC-7721. In a few lines: (§1)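 Cells grown in DMEM with 10% FBS, penicillin/streptomycin, 37°C, 5% CO2. Seeded at 10,000 (MCF-7), 5,000 (SW-1990) or 6,000 (SMMC-7721) per well for 24 h. Test compound in DMSO, diluted in medium (0.1% DMSO), given at 1.95–250 μM final for 48 h. MTT (5 mg/mL, 10% v/v) added for 4 h; formazan dissolved in DMSO; A570 read, 630 nm background. % inhibition calculated versus 0.1% DMSO control; IC50 from viability–dose plot; at least triplicate, mean ± SD.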

Assay [2] concerns SW-1990 (human pancreatic carcinoma) cells. Nature of the assay: MTT in vitro cytotoxicity assay, SW-1990. Particulars: for IC50: read-out: IC50 (μM) SW-1990. In a few lines:
as §1

In assay [3] the test system is MCF-7 (human breast adenocarcinoma) cells. As to the kind of experiment: MTT in vitro cytotoxicity assay, MCF-7. Particulars: read-out: IC50 (μM) MCF-7. In a few lines:
as §1

The test system of assay [4] is Human umbilical vein endothelial cell (HUVEC). Nature of the assay: MTT in vitro cytotoxicity assay, HUVEC. Particulars: for selectivity toward the normal cell line HUVEC compared with berberine: cancer cell lines versus HUVEC. The essentials: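 HUVEC used at passages 1–7, grown in endothelial basal medium with 3% FBS growth supplement. Seeded at 5,000 cells/well and held 24 h at 37°C, 5% CO2. Test compound in DMSO, diluted in medium (0.1% DMSO final), given at 1.95–250 μM for 48 h. MTT added for 4 h, formazan dissolved in DMSO, absorbance read at 570 nm less 630 nm. IC50 from viability versus dose; at least triplicate, mean ± SD.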

The mark [5] stands for this setting: MTT assay after 48 hours of drug exposure, mean ± SD.

Read-outs that look alike come from different tables or passages of the source.

One may read the IC50 as the concentration needed to halve the response being measured. As for “9-O-[1-(2-fluorobenzyl)-4-ethyl-1H-1, 2, 3-triazole] berberine chloride [Compound 5]”, the IC50 was found to be 44.5 ± 4.88 µM in assay [1] (setting [5]), 64 ± 8.46 µM in assay [2] (setting [5]) and 75 ± 9.35 µM in assay [3] (setting [5]).

With “9-O-[1-(2-methylbenzyl)-4-ethyl-1H-1, 2, 3-triazole] berberine chloride [Compound 14]”, the IC50 stood at 19.9 ± 2.33 µM in assay [1] (setting [5]), 23.7 ± 3.47 µM in assay [2] (setting [5]) and 40.8 ± 5.92 µM in assay [3] (setting [5]). Also, the “selectivity toward the normal cell line HUVEC compared with berberine” value in assay [4] is reported as “much better selectivity than berberine”.

Take “9-O-[1-(3-fluorobenzyl)-4-ethyl-1H-1, 2, 3-triazole] berberine chloride [Compound 6]”: the IC50 amounted to 51.5 ± 6.03 µM in assay [1] (setting [5]), 62.6 ± 7.85 µM in assay [2] (setting [5]) and 69.9 ± 8.73 µM in assay [3] (setting [5]).

Consider “9-O-[1-(4-fluorobenzyl)-4-ethyl-1H-1, 2, 3-triazole] berberine chloride [Compound 7]”, for which the IC50 in assay [1] (setting [5]) was determined as 54.6 ± 5.98 µM; in assay [2] (setting [5]), 53.6 ± 6.33 µM; in assay [3] (setting [5]), 73.5 ± 10.2 µM.

The inhibition is the relative decrease from the control value, in per cent. Consider `COc1ccc2cc3[n+](cc2c1OC)CCc1cc2c(cc1-3)OCO2` [BBR, berberine, reference compound], for which the IC50 is 68.1 ± 7.76 µM in assay [1] (Homo sapiens, SMMC-7721, 48 h); 27.6 ± 3.04 µM in assay [2] (Homo sapiens, SW1990, 48 h); 122 ± 11.3 µM in assay [3] (Homo sapiens, MCF7, 48 h); 18.3 ± 2.31 µM in assay [4] (Homo sapiens, HUVEC, 48 h, read-out: IC50 (μM) HUVEC). The inhibition at 62.5 µM in assay [2] (Homo sapiens, SW1990, read-out: inhibition against SW-1990 cell growth) was above 50%.

In the case of `COc1ccc2cc3[n+](cc2c1OCCc1cn(Cc2ccc(Br)cc2)nn1)CCc1cc2c(cc1-3)OCO2` [Compound 13, 9-O-[1-(4-bromobenzyl)-4-ethyl-1H-1,2,3-triazole] berberine chloride], the half-inhibitory concentration (IC50) in assay [1] (setting [5]) was found to be 20 ± 2.37 µM; in assay [2] (setting [5]), 30.4 ± 4.89 µM; in assay [3] (setting [5]), 47.1 ± 6.93 µM.

Consider `COc1ccc2cc3[n+](cc2c1OCCc1cn(Cc2ccc(C)cc2)nn1)CCc1cc2c(cc1-3)OCO2.[Cl-]` [Compound 15, 9-O-[1-(4-methylbenzyl)-4-ethyl-1H-1,2,3-triazole] berberine chloride], for which the half-inhibitory concentration (IC50) in assay [1] (setting [5]) was 39.4 ± 4.98 µM; in assay [2] (setting [5]), 32 ± 4.23 µM; in assay [3] (setting [5]) it was 37.8 ± 4.66 µM. In addition, the “selectivity toward the normal cell line HUVEC compared with berberine” value in assay [4] is “much better selectivity than berberine”.

As to `COc1ccc2cc3[n+](cc2c1OCCc1cn(Cc2cccc(C(F)(F)F)c2)nn1)CCc1cc2c(cc1-3)OCO2` [Compound 20, 9-O-[1-(3-(trifluoromethyl)benzyl-4-ethyl-1H-1,2,3-triazole]berberine chloride], the IC50 in assay [1] (setting [5]) was 32.2 ± 5.2 µM; in assay [2] (setting [5]) it was 39.3 ± 3.76 µM; in assay [3] (setting [5]) it was 86.2 ± 10.5 µM.

With `COc1ccc2cc3[n+](cc2c1OCCc1cn(Cc2ccc(C(F)(F)F)cc2)nn1)CCc1cc2c(cc1-3)OCO2` [Compound 21, 9-O-[1-(4-(trifluoromethyl)benzyl-4-ethyl-1H-1,2,3-triazole]berberine chloride], the IC50 in assay [1] (setting [5]) is 23.3 ± 2.63 µM; in assay [2] (setting [5]) it was 36.8 ± 3.45 µM; in assay [3] (setting [5]) it was 68.1 ± 7.56 µM.

Regarding `COC(=O)c1ccc(Cn2cc(CCOc3c(OC)ccc4cc5[n+](cc34)CCc3cc4c(cc3-5)OCO4)nn2)cc1` [Compound 25, 9-O-[1-(4-methyl formatebenzyl)-4-ethyl-1H-1,2,3-triazole] berberine chloride], the results for the IC50 in assay [1] (setting [5]), in assay [2] (setting [5]) and in assay [3] (setting [5]) were 53.5 ± 5.84 µM, 165 ± 18.9 µM and 249 ± 20.1 µM, respectively.

Turning to `COc1ccc2cc3[n+](cc2c1OCCc1cn(Cc2ccc(F)cc2F)nn1)CCc1cc2c(cc1-3)OCO2` [Compound 27, 9-O-[1-(2,4-difluorobenzyl)-4-ethyl-1H-1,2,3-triazole] berberine chloride], the figures for the IC50 in assay [1] (setting [5]), in assay [2] (setting [5]) and in assay [3] (setting [5]) were 35.9 ± 4.76 µM, 69 ± 9.33 µM and 70.7 ± 6.45 µM, respectively.

Consider `COc1ccc2cc3[n+](cc2c1OCCc1cn(Cc2ccc(F)c(F)c2)nn1)CCc1cc2c(cc1-3)OCO2` [Compound 29, 9-O-[1-(3,4-difluorobenzyl)-4-ethyl-1H-1,2,3-triazole] berberine chloride], for which the IC50 in assay [1] (setting [5]) worked out at 43.8 ± 5.32 µM; in assay [2] (setting [5]), 38.5 ± 4.65 µM; in assay [3] (setting [5]) it was 81.2 ± 10.4 µM.

For `COc1ccc2cc3[n+](cc2c1OCCc1cn(Cc2cc(Cl)ccc2Cl)nn1)CCc1cc2c(cc1-3)OCO2` [Compound 33, 9-O-[1-(2,5-dichlorobenzyl)-4-ethyl-1H-1,2,3-triazole] berberine chloride], the IC50 in assay [1] (setting [5]) was found to be 24.2 ± 3.48 µM; in assay [2] (setting [5]) it was 38.6 ± 4.57 µM; in assay [3] (setting [5]), 65.5 ± 7.22 µM.

Take `COc1ccc2cc3[n+](cc2c1OCCc1cn(Cc2ccc(Cl)c(Cl)c2)nn1)CCc1cc2c(cc1-3)OCO2.[Cl-]` [Compound 35, 9-O-[1-(3,4-dichlorobenzyl)-4-ethyl-1H-1,2,3-triazole] berberine chloride]: the IC50 was 16.1 ± 2.92 µM in assay [1] (setting [5]), 20.4 ± 2.35 µM in assay [2] (setting [5]) and 30.8 ± 4.32 µM in assay [3] (setting [5]). Also, the “IC50 against HUVECs relative to compound 32” value in assay [4] (ratio to compound 32 IC50) was “four times lower than that of 32”.
